Measurements as given in ChEMBL document CHEMBL1142928, “Substitution at the 8-position of 3''-deoxy-cyclic ADP-carbocyclic-ribose, a highly potent Ca2+-mobilizing agent, provides partial agonists” (Bioorg Med Chem, 2007).
The source made the active and inactive calls. The calls are words filed in the database; no cut-off is given here.

Columns and labels:
Assay type in all cases: functional
[1] = test system: Echinoidea; test: Calcium-mobilizing activity in Sea urchin egg homogenate
Method in brief: (§1)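 Homogenate of Hemicentrotus pulcherrimus sea urchin eggs. Ca2+ release was monitored fluorometrically with fura-2 as the F340/F380 ratio over a range of analogue concentrations. Each response was expressed as the percent change in ratio relative to the response to the maximal cADPcR concentration. EC50 values were taken from dose–response curves.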

[2] = test system: Echinoidea; test: Calcium-mobilizing activity in Sea urchin egg homogenate relative to cADPcR; method in brief: as §1
[3] = test system: Echinoidea; test: Inhibition of cADPcR-induced calcium release in Sea urchin egg homogenate
Method in brief: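 Hemicentrotus pulcherrimus egg homogenate was read by fura-2 fluorescence ratio (F340/F380). Homogenate was exposed to graded analogue concentrations, then challenged with the maximal concentration of cADPcR. IC50 values were derived from dose-dependent desensitization (cross-desensitization) of the cADPcR-induced Ca2+ release.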

Compound	EC50 [1] [nM]	Activity [2] [%]	IC50 [3] [nM]	Activity [1]
Nc1c2ncn3c2nc[n+]1[C@@H]1C[C@H](COP(=O)([O-])OP(=O)(O)OC[C@H]2O[C@@H]3[C@H](O)[C@@H]2O)C[C@H]1O	17	100	–	–
Nc1nc2c(N)[n+]3cnc2n1[C@@H]1O[C@H](COP(=O)([O-])OP(=O)(O)OC[C@H]2C[C@@H]3[C@H](O)[C@@H]2O)[C@@H](O)[C@H]1O	89	33	96	–
[N-]=[N+]=Nc1nc2c(N)[n+]3cnc2n1[C@@H]1O[C@H](COP(=O)(O)OP(=O)([O-])OC[C@@H]2C[C@@H](O)[C@H]3C2)[C@@H](O)[C@H]1O	490	16	1100	–
CCCNc1nc2c(N)[n+]3cnc2n1[C@@H]1O[C@H](COP(=O)(O)OP(=O)([O-])OC[C@@H]2C[C@@H](O)[C@H]3C2)[C@@H](O)[C@H]1O	–	–	–	inactive
Nc1c2ncn3c2nc[n+]1[C@@H]1C[C@H](COP(=O)([O-])OP(=O)(O)OC[C@H]2O[C@@H]3[C@H](O)[C@@H]2O)[C@@H](O)[C@H]1O	79	–	–	–
[N-]=[N+]=Nc1nc2c(N)[n+]3cnc2n1[C@@H]1O[C@H](COP(=O)(O)OP(=O)([O-])OC[C@H]2C[C@@H]3[C@H](O)[C@@H]2O)[C@@H](O)[C@H]1O	–	–	4200	–
Nc1c2nc(Cl)n3c2nc[n+]1[C@@H]1C[C@H](COP(=O)([O-])OP(=O)(O)OC[C@H]2O[C@@H]3[C@H](O)[C@@H]2O)C[C@H]1O	190	21	410	–
Nc1c2nc(Cl)n3c2nc[n+]1[C@@H]1C[C@H](COP(=O)(O)OP(=O)([O-])OC[C@H]2O[C@@H]3[C@H](O)[C@@H]2O)[C@@H](O)[C@H]1O	–	–	3000	–
Nc1nc2c(N)[n+]3cnc2n1[C@@H]1O[C@H](COP(=O)(O)OP(=O)([O-])OC[C@@H]2C[C@@H](O)[C@H]3C2)[C@@H](O)[C@H]1O	17	14	44	–
